Measured values taken from ChEMBL document CHEMBL3877332, “Synthesis, Biological Evaluation, and Autophagy Mechanism of 12N-Substituted Sophoridinamines as Novel Anticancer Agents” (ACS Med Chem Lett, 2017).
The source made the active and inactive calls. The calls are words filed in the database; no cut-off is given here.

Legend:
[1] = Antiproliferative activity against human HepG2 cells assessed as reduction in cell viability by MTT assay; format: functional, cell-based
[2] = Antiproliferative activity against human HMLE cells assessed as reduction in cell viability by MTT assay; format: functional, cell-based
HepG2 [3] = test: Blockade of autophagic flux in human HepG2 cells transfected with mCherry-EGFP-LC3 assessed as punctate dot formation at 5 uM after 6 hrs by DAPI staining-based confocal microscopic analysis; format: functional, cell-based
Method in brief: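 HepG2 cells were transfected with an mCherry-EGFP-LC3 tandem plasmid and treated at 5 μM for 6 h (CQ 50 μM alongside). Imaging was by confocal microscopy with DAPI-stained nuclei. GFP/mCherry double-positive and mCherry single-positive puncta per cell were counted in ≥100 cells per count. Data are the mean of three independent experiments ± SD.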

A549 [4] = test: Blockade of autophagic flux in human A549 cells assessed as increase in LC3-2 level at 5 uM after 8 hrs in presence of rapamycin by Western blot analysis; format: functional, cell-based
Method in brief: (§1)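 A549 and HepG2 cells were pretreated with chloroquine (10 μM) or rapamycin (200 nM) for 2 h. Compound was then added at 5 μM for 8 h. LC3 turnover (LC3-II) was detected by Western blot.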

HepG2 [5] = test: Blockade of autophagic flux in human HepG2 cells assessed as increase in LC3-2 level at 5 uM after 8 hrs in presence of rapamycin by Western blot analysis; format: functional, cell-based; method in brief: as §1
[6] = MRT in Sprague-Dawley rat at 25 mg/kg, po measured up to 24 hrs; format: ADME, organism-based; settings: in vivo
Method in brief: (§2)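 Adult male Sprague-Dawley rats were given a single oral dose of 25 mg/kg. Nine blood samples (0.3 mL) were taken over 24 h. n = 3.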

HepG2 [7] = test: Blockade of autophagic flux in human HepG2 cells assessed as increase in LC3-2 level at 5 uM after 8 hrs in presence of chloroquine by Western blot analysis; format: functional, cell-based; method in brief: as §1
[8] = Cmax in Sprague-Dawley rat at 25 mg/kg, po measured up to 24 hrs; format: ADME, organism-based; parameters: dose 25 mg/kg, route oral; settings: in vivo; method in brief: as §2
[9] = Half life in Sprague-Dawley rat at 25 mg/kg, po measured up to 24 hrs; format: ADME, organism-based; settings: in vivo; method in brief: as §2
[10] = Tmax in Sprague-Dawley rat at 25 mg/kg, po measured up to 24 hrs; format: ADME, organism-based; settings: in vivo; method in brief: as §2
[11] = AUC (0 to infinity) in Sprague-Dawley rat at 25 mg/kg, po measured up to 24 hrs; format: ADME, organism-based; parameters: dose 25 mg/kg, route oral, time infinity; settings: in vivo; method in brief: as §2
[12] = Antiproliferative activity against human K562 cells assessed as reduction in cell viability by MTT assay; format: functional, cell-based
[13] = AUCt in Sprague-Dawley rat at 25 mg/kg, po measured up to 24 hrs; format: ADME, organism-based; parameters: time < 24 hr, dose 25 mg/kg, route oral; settings: in vivo; method in brief: as §2
A549 [14] = test: Blockade of autophagic flux in human A549 cells assessed as increase in LC3-2 level at 5 uM after 8 hrs in presence of chloroquine by Western blot analysis; format: functional, cell-based; method in brief: as §1
HepG2 [15] = test: Reduction in lysosomal acidification in human HepG2 cells at 5 uM after 6 hrs by DAPI/lyso tracker red-double staining based confocal microscopic analysis relative to control; format: functional, cell-based
Method in brief: (§3)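 HepG2 cells were incubated at 5 μM (test agent) or 50 μM (chloroquine) for 6 h, then stained with LysoTracker Red. Nuclei were stained with DAPI and cells imaged by confocal microscopy (×63). LysoTracker Red signal was quantified per cell against untreated control.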

HepG2 [16] = test: Induction of autophagosome accumulation in human HepG2 cells transfected with EGFP-LC3 assessed as punctate dot formation at 5 uM after 6 hrs by fluorescent microscopic analysis relative to control; format: functional, cell-based
Method in brief: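 HepG2 cells were transfected with an EGFP-LC3 plasmid, then exposed 24 h later to 5 μM or left untreated for 6 h. Cells were imaged by fluorescence microscopy, and EGFP-LC3 puncta per cell were counted in at least 100 cells per group.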

[17] = Cytotoxicity against human HepG2 cells assessed as reduction in cell viability at 5 uM by MTT assay; format: functional
Method in brief: (§4)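 HepG2 cells were exposed to test agent at 5 μM or chloroquine at 50 μM for the indicated times. Viability was measured by MTT assay.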

A549 [18] = test: Induction of autophagosome accumulation in human A549 cells transfected with EGFP-LC3 assessed as punctate dot formation at 5 uM after 6 hrs by fluorescent microscopic analysis relative to control; format: functional, cell-based
[19] = Cytotoxicity against human HepG2 cells assessed as reduction in cell viability at 50 uM by MTT assay; format: functional; method in brief: as §4
HepG2 [20] = test: Reduction in lysosomal acidification in human HepG2 cells at 50 uM after 6 hrs by DAPI/lyso tracker red-double staining based confocal microscopic analysis relative to control; format: functional, cell-based; method in brief: as §3

## O=S(=O)(c1ccc(Cl)cc1)N1C[C@H]2CCCN3CCC[C@@H]([C@H]23)[C@H]1CCCCNCc1cccc2c1OCO2
[1]
  IC50: 3.8 µM

## COc1cc(NCCCC[C@@H]2[C@H]3CCCN4CCC[C@H](CN2S(=O)(=O)c2ccc(Cl)cc2)[C@@H]34)cc(OC)c1OC
[1]
  IC50: 7.9 µM

## COC(=O)CCC[C@@H]1[C@H]2CCCN3CCC[C@H](CN1S(=O)(=O)c1ccc(Cl)cc1)[C@@H]23
[1]
  IC50: 15.8 µM

## CC(C)(C)C(=O)N1C[C@H]2CCCN3CCC[C@@H]([C@H]23)[C@H]1CCCCO
[1]
  IC50: > 50 µM

## COC(=O)CCC[C@@H]1[C@H]2CCCN3CCC[C@H](CN1C(=O)c1ccc(Cl)cc1)[C@@H]23
[1]
  IC50: > 50 µM

## COc1cc(CNCCCC[C@@H]2[C@H]3CCCN4CCC[C@H](CN2Cc2ccc(Cl)cc2)[C@@H]34)cc(OC)c1OC
[2]
  IC50: 0.55 µM
[1]
  IC50: 1.7 µM
HepG2 [3]
  Activity: Active
A549 [4]
  Activity: Active
HepG2 [5]
  Activity: Active
[6]
  MRT: 11.6 h
HepG2 [7]
  Activity: Active
[8]
  Cmax: 4900 nM
[9]
  half-life: 13 h
[10]
  Tmax: 1.6 h
[11]
  AUC(0-inf): 13.3 µM·h
[12]
  IC50: 1.03 µM
[13]
  AUC(0-t) at 24 h: 10.8 µM·h
A549 [14]
  Activity: Active
HepG2 [15]
  Activity: Active
HepG2 [16]
  Activity: Active
[17]
  Activity: 50%
A549 [18]
  Activity: Active

## O=C(c1ccc(Cl)cc1)N1C[C@H]2CCCN3CCC[C@@H]([C@H]23)[C@H]1CCCCNCc1cccc2c1OCO2
[1]
  IC50: 16.5 µM

## COc1cc(CNCCCC[C@@H]2[C@H]3CCCN4CCC[C@H](CN2C(=O)c2ccc(Cl)cc2)[C@@H]34)cc(OC)c1OC
[1]
  IC50: > 20 µM

## CC[C@@]1(O)C(=O)OCc2c1cc1n(c2=O)Cc2cc3c(CN(C)C)c(O)ccc3nc2-1 [TOPOTECAN]
[2]
  IC50: 0.75 µM
[12]
  IC50: 1.15 µM

## COC(=O)CCC[C@@H]1[C@H]2CCCN3CCC[C@H](CN1C(=O)N(CCCl)N=O)[C@@H]23
[1]
  IC50: 38.3 µM

## Clc1ccc(CN2C[C@H]3CCCN4CCC[C@@H]([C@H]34)[C@H]2CCCCNCc2cccc3c2OCO3)cc1
[2]
  IC50: 0.64 µM
[1]
  IC50: 2.6 µM
[6]
  MRT: 9.1 h
[8]
  Cmax: 2700 nM
[9]
  half-life: 11.2 h
[10]
  Tmax: 1.2 h
[11]
  AUC(0-inf): 6.8 µM·h
[12]
  IC50: 1.14 µM
[13]
  AUC(0-t) at 24 h: 5.7 µM·h

## O=S(=O)(c1ccc(Cl)cc1)N1C[C@H]2CCCN3CCC[C@@H]([C@H]23)[C@H]1CCCCO
[1]
  IC50: 28.8 µM

## COC(=O)CCC[C@@H]1[C@H]2CCCN3CCC[C@H](CN1C(=O)NCCCl)[C@@H]23
[1]
  IC50: > 50 µM

## COc1cc(NCCCC[C@@H]2[C@H]3CCCN4CCC[C@H](CN2Cc2ccc(Cl)cc2)[C@@H]34)cc(OC)c1OC
[1]
  IC50: 6.4 µM

## O=S(=O)(c1ccc(Cl)cc1)N1C[C@H]2CCCN3CCC[C@@H]([C@H]23)[C@H]1CCCCNCCc1cccc2c1OCO2
[1]
  IC50: 5.5 µM

## CCN(CC)CCCC(C)Nc1ccnc2cc(Cl)ccc12 (configuration not stated) [CHLOROQUINE]
[19]
  Activity: 50%
HepG2 [20]
  Activity: Active

## O=C(c1ccc(Cl)cc1)N1C[C@H]2CCCN3CCC[C@@H]([C@H]23)[C@H]1CCCCNCCc1cccc2c1OCO2
[1]
  IC50: > 20 µM

## COC(=O)CCC[C@@H]1[C@H]2CCCN3CCC[C@H](CN1C(=O)C(C)(C)C)[C@@H]23
[1]
  IC50: > 50 µM

## OCCCC[C@@H]1[C@H]2CCCN3CCC[C@H](CN1Cc1ccc(Cl)cc1)[C@@H]23
[1]
  IC50: 9.3 µM

## O=C(c1ccc(Cl)cc1)N1C[C@H]2CCCN3CCC[C@@H]([C@H]23)[C@H]1CCCCO
[1]
  IC50: > 50 µM

## Clc1ccc(CN2C[C@H]3CCCN4CCC[C@@H]([C@H]34)[C@H]2CCCCNCCc2cccc3c2OCO3)cc1
[2]
  IC50: 0.68 µM
[1]
  IC50: 2.6 µM
[6]
  MRT: 10.8 h
[8]
  Cmax: 2900 nM
[9]
  half-life: 21.9 h
[10]
  Tmax: 1.8 h
[11]
  AUC(0-inf): 11.7 µM·h
[12]
  IC50: 1.09 µM
[13]
  AUC(0-t) at 24 h: 6.1 µM·h

## Clc1ccc(CN2C[C@H]3CCCN4CCC[C@@H]([C@H]34)[C@H]2CCCCNc2cccc3c2OCO3)cc1
[1]
  IC50: 10.6 µM
